Experiments:
Tubulin = Tubulin (Bos taurus, UniProt Q6B856+Q862L2+Q862F3); assay: Inhibitory concentration required against MAP-rich tubulin polymerization; type: functional
HT-29 = assay: In vitro cytotoxic activity against human HT-29 cell line of colorectal carcinoma; type: functional, cell-based
Summary of the method: (§1)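 Cells kept in RPMI-1640 with 5% fetal bovine serum; log-phase cells seeded at 5000 cells/mL/well, exposed to various drug concentrations for 72 h. Growth read by methylene blue dye assay; IC50 (50% growth inhibition versus control) derived graphically. Mean and SD of at least three independent experiments.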

TSGH = assay: In vitro cytotoxic activity against human TSGH cell line of stomach carcinoma; type: functional, cell-based; summary of the method: as §1
KB [1] = assay: In vitro cytotoxic activity against human KB cell line of epidermoid carcinoma; type: functional, cell-based; summary of the method: as §1
KB [2] = assay: In vitro cytotoxic activity against human KB-VIN10 cell line overexpressing P-gp 170/MDR; type: functional, cell-based
Summary of the method: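 Vincristine-selected P-gp170/MDR-overexpressing KB line, maintained with 10 nM vincristine, then grown drug-free for 3 days before use. Log-phase cells seeded at 5000 cells/mL/well, exposed 72 h to various drug concentrations; methylene blue dye readout, IC50 (50% growth inhibition versus control) taken graphically. Mean and SD, at least three independent experiments.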

[3] = biological target: Tubulin alpha chain (Sus scrofa) (UniProt P02550); assay: Ability to inhibit 3[H]Colchicine binding to colchicine-binding domain of tubulin; Weak inhibition
Chain of Tubulin alpha chain (Sus scrofa) (P02550 whole entry, looked up, the tested form may be a part): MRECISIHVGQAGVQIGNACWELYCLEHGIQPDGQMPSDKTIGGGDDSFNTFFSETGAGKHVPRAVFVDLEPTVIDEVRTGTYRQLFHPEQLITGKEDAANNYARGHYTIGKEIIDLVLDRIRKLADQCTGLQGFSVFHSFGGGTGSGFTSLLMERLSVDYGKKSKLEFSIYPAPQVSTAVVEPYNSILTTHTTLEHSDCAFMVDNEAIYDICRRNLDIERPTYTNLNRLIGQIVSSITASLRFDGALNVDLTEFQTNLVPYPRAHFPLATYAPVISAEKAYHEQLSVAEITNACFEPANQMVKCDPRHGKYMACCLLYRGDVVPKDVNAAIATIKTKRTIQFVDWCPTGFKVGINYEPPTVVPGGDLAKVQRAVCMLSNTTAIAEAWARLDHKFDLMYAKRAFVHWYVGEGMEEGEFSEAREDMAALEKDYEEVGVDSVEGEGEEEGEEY

[4] = biological target: Tubulin alpha chain (Sus scrofa) (UniProt P02550); assay: Ability to inhibit 3[H]Colchicine binding to colchicine-binding domain of tubulin; Strong inhibition
[5] = biological target: Tubulin alpha chain (Sus scrofa) (UniProt P02550); assay: Ability to inhibit 3[H]Colchicine binding to colchicine-binding domain of tubulin; effective inhibition

SMILES: COc1cc(C(=O)c2ccc(Cl)c(N)c2)cc(OC)c1OC
- IC50 (Tubulin): 11000 nM
- IC50 (HT-29): 4000 nM
- IC50 (TSGH): 4000 nM
- IC50 (KB [1]): 800 nM
- IC50 (KB [2]): 3800 nM

SMILES: CCOc1ccc(C(=O)c2cc(OC)c(OC)c(OC)c2)cc1N
- IC50 (Tubulin): 700 nM
- IC50 (HT-29): 45 nM
- IC50 (TSGH): 42 nM
- IC50 (KB [1]): 59 nM
- IC50 (KB [2]): 40 nM

SMILES: COc1ccc(/C=C\c2cc(OC)c(OC)c(OC)c2)cc1O [COMBRETASTATIN A4]
- IC50 (HT-29): 260 nM
- IC50 (TSGH): 45 nM
- IC50 (KB [1]): 2.1 nM
- IC50 (KB [2]): 2.4 nM

SMILES: COc1ccc(N)cc1C(=O)c1cc(OC)c(OC)c(OC)c1
- IC50 (Tubulin): 2900 nM
- IC50 (HT-29): 400 nM
- inhibition [3]: Weak inhibition
- IC50 (TSGH): 497 nM
- IC50 (KB [1]): 306 nM
- IC50 (KB [2]): 324 nM

SMILES: CCCOc1ccc(C(=O)c2cc(OC)c(OC)c(OC)c2)cc1N
- IC50 (Tubulin): 42000 nM
- IC50 (HT-29): 9000 nM
- IC50 (TSGH): 4800 nM
- IC50 (KB [1]): 3800 nM
- IC50 (KB [2]): 8600 nM

SMILES: COc1ccc(Cc2cc(OC)c(OC)c(OC)c2)cc1N
- IC50 (Tubulin): > 50000 nM
- IC50 (HT-29): > 10000 nM
- IC50 (TSGH): > 10000 nM
- IC50 (KB [1]): > 10000 nM
- IC50 (KB [2]): > 10000 nM

SMILES: COc1cc(C(=O)c2ccc(OC(C)C)c(N)c2)cc(OC)c1OC
- IC50 (Tubulin): 6400 nM
- IC50 (HT-29): 1300 nM
- IC50 (TSGH): 900 nM
- IC50 (KB [1]): 900 nM
- IC50 (KB [2]): 800 nM

SMILES: COc1cc(C(=O)c2cc(Cl)ccc2N)cc(OC)c1OC
- IC50 (Tubulin): 100 nM
- IC50 (HT-29): 218 nM
- IC50 (TSGH): 185 nM
- IC50 (KB [1]): 195 nM
- IC50 (KB [2]): 162 nM

SMILES: COc1ccc(/C=C\c2cc(OC)c(OC)c(OC)c2)cc1N
- IC50 (HT-29): 7.9 nM
- IC50 (TSGH): 7.7 nM
- IC50 (KB [1]): 8.2 nM
- IC50 (KB [2]): 7.5 nM

SMILES: COc1ccc(C(=O)c2cc(OC)c(OC)c(OC)c2)cc1O [PHENSTATIN]
- IC50 (Tubulin): 400 nM
- IC50 (HT-29): 560 nM
- IC50 (TSGH): 170 nM
- IC50 (KB [1]): 30 nM
- IC50 (KB [2]): 30 nM

SMILES: COc1ccc(C(=O)c2cc(OC)c(OC)c(OC)c2)cc1N
- IC50 (Tubulin): 300 nM
- IC50 (HT-29): 33 nM
- IC50 (TSGH): 33 nM
- inhibition [4]: Strong inhibition
- IC50 (KB [1]): 32 nM
- IC50 (KB [2]): 31 nM

SMILES: COc1ccc(N)c(C(=O)c2cc(OC)c(OC)c(OC)c2)c1
- IC50 (Tubulin): 1000 nM
- IC50 (HT-29): 148 nM
- IC50 (TSGH): 100 nM
- IC50 (KB [1]): 127 nM
- IC50 (KB [2]): 352 nM

SMILES: COc1ccc(C(=O)c2cc(OC)c(OC)c(OC)c2)c(N)c1
- IC50 (Tubulin): 400 nM
- IC50 (HT-29): 42 nM
- IC50 (TSGH): 26 nM
- inhibition [4]: Strong inhibition
- IC50 (KB [1]): 32 nM
- IC50 (KB [2]): 24 nM

SMILES: COc1cc(C(=O)c2cc(N)ccc2Cl)cc(OC)c1OC
- IC50 (Tubulin): 600 nM
- IC50 (HT-29): 163 nM
- IC50 (TSGH): 157 nM
- inhibition [5]: effective inhibition
- IC50 (KB [1]): 180 nM
- IC50 (KB [2]): 125 nM

SMILES: COc1cc(C(=O)c2ccc(Cl)cc2N)cc(OC)c1OC
- IC50 (Tubulin): 2700 nM
- IC50 (HT-29): 1000 nM
- IC50 (TSGH): 800 nM
- IC50 (KB [1]): 710 nM
- IC50 (KB [2]): 800 nM

SMILES: COc1cc(C(=O)c2cc(N)cc(Cl)c2)cc(OC)c1OC
- IC50 (Tubulin): 17000 nM
- IC50 (HT-29): 1900 nM
- IC50 (TSGH): 1500 nM
- IC50 (KB [1]): 1400 nM
- IC50 (KB [2]): 2900 nM

SMILES: COc1cc(N)cc(C(=O)c2cc(OC)c(OC)c(OC)c2)c1
- IC50 (Tubulin): 2600 nM
- IC50 (HT-29): 163 nM
- IC50 (TSGH): 157 nM
- IC50 (KB [1]): 590 nM
- IC50 (KB [2]): 307 nM
